Test results: ChEMBL document CHEMBL1641555, “Asymmetric synthesis of phenanthroindolizidine alkaloids with hydroxyl group at the C14 position and evaluation of their antitumor activities” (Bioorg Med Chem Lett, 2011)

Legend:
[1] = system: KB; assay: Cytotoxicity against human KB cells after 96 hrs by WST-8 assay; type: functional, cell-based
Method in brief: (§1)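 KB, A549 and HT-29 cells in exponential growth were seeded at 10³ cells/well. Serially diluted compounds were added the following day and incubated for 96 h. WST-8 reagent was then added for 1 h at 37 °C, and viability was read as absorbance at 450 nm.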

[2] = Antitumor activity against mouse Meth-A cells xenografted in BALB/c mouse assessed as tumor growth inhibition at 25 mg/kg, iv administered on day 1, 5, and 9 measured after 21 days relative to control; type: functional
Method in brief: (§2)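 Meth A sarcoma cells, 2.5 × 10⁵ per mouse, implanted sc in 7-wk-old male BALB/c mice, 5 per group. Compound given iv on days 1, 5 and 9. Tumors excised and weighed on day 21 after inoculation. Inhibition rate (%) = [1 − (mean tumor weight treated)/(mean tumor weight control)] × 100.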

[3] = system: A549; assay: Cytotoxicity against human A549 cells after 96 hrs by WST-8 assay; type: functional, cell-based; details: A549, 96 h; method in brief: as §1
[4] = system: Mus musculus; assay: Toxicity in mouse Meth-A cells xenografted BALB/c mouse assessed as mortality at 50 mg/kg, iv; type: organism-based; set-up: dose 50 mg/kg, route intravenous; details: in vivo
Method in brief: (§3)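 Meth A sarcoma cells, 2.5 × 10⁵ per mouse, inoculated sc into 7-week-old male BALB/c mice, 5 per group. Samples given iv on days 1, 5 and 9. Animals followed to day 21 after tumor inoculation, when tumors were weighed.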

[5] = system: HT-29; assay: Cytotoxicity against human HT-29 cells after 96 hrs by WST-8 assay; type: functional, cell-based; details: HT-29, 96 h; method in brief: as §1
[6] = Antitumor activity against mouse Meth-A cells xenografted in BALB/c mouse assessed as tumor growth inhibition at 50 mg/kg, iv administered on day 1, 5, and 9 measured after 21 days relative to control; type: functional; method in brief: as §2
[7] = system: Mus musculus; assay: Toxicity in mouse Meth-A cells xenografted BALB/c mouse assessed as mortality at 25 mg/kg, iv; type: organism-based; set-up: dose 25 mg/kg, route intravenous; details: in vivo; method in brief: as §3
[8] = system: Mus musculus; assay: Toxicity in mouse Meth-A cells xenografted BALB/c mouse assessed as mortality at 100 mg/kg, iv; type: organism-based; set-up: dose 100 mg/kg, route intravenous; details: in vivo; method in brief: as §3

Row | SMILES | IC50 [1] | inhibition in vivo at 25 mg/kg [2] | IC50 [3] | Activity [4] | IC50 [5] | inhibition in vivo at 50 mg/kg [6] | Activity [7] | Activity [8]
1 | COc1ccc2c3c(c4cc(OC)c(OC)cc4c2c1)CN1CCC[C@H]1[C@H]3O | 4.2 nM | 4.3% | 0.3 nM | Non-toxic | 2.1 nM | – | – | –
2 | CCc1ccc2c3c(c4cc(OC)c(OC)cc4c2c1)CN1CCC[C@@H]1[C@@H]3O | 1590 nM | – | 268 nM | – | 320 nM | – | – | –
3 | COc1cc2c3c(c4ccc(OC(C)=O)cc4c2cc1OC)[C@H](O)[C@@H]1CCCN1C3 | 1.7 nM | 54.9% | 1.5 nM | – | 0.2 nM | 39.3% | Non-toxic | –
4 | COc1cc2c(CBr)cc3ccc(OCc4ccccc4)cc3c2cc1OC | – | – | – | Non-toxic | – | – | – | Non-toxic
5 | Oc1ccc2c3c(c4ccccc4c2c1)CN1CCC[C@H]1[C@H]3O | 1960 nM | – | 354 nM | – | 458 nM | – | – | –
6 | COc1cc2c3c(c4ccc(O)cc4c2cc1OC)[C@H](O)[C@@H]1CCCN1C3 [TYLOPHORIDICINE E] | 5.2 nM | 30.6% | 0.5 nM | Toxic | 1.6 nM | – | Non-toxic | –
7 | CCOc1cc2c3c(c4ccc(O)cc4c2cc1OCC)[C@H](O)[C@@H]1CCCN1C3 | 10.9 nM | -3.1% | 0.7 nM | Non-toxic | 1.2 nM | -10.6% | Non-toxic | –
8 | COc1cc2c3c(c4ccccc4c2cc1OC)[C@@H](O)[C@H]1CCCN1C3 | 2030 nM | – | 604 nM | – | 584 nM | – | – | –
9 | CC1(C)Oc2cc3c4c(c5ccc(O)cc5c3cc2O1)[C@H](O)[C@@H]1CCCN1C4 | 742 nM | – | 928 nM | – | 488 nM | – | – | –
10 | COc1ccc2c3c(c4cc(OC)c(OC)cc4c2c1)CN1CCC[C@@H]1[C@@H]3O | 47.4 nM | – | 15.5 nM | – | 20.8 nM | – | – | –
11 | COc1cc2c3c(c4cc(O)ccc4c2cc1OC)[C@H](O)[C@@H]1CCCN1C3 | 43.8 nM | – | 4.7 nM | – | 6.8 nM | – | – | –
12 | COc1cc2c3c(c4ccc(F)cc4c2cc1OC)[C@@H](O)[C@H]1CCCN1C3 | 653 nM | – | 92.8 nM | – | 106 nM | – | – | –
13 | COc1cc2c3c(c4ccccc4c2cc1OC)[C@H](O)[C@@H]1CCCN1C3 | 17.5 nM | – | 7.4 nM | – | 10.6 nM | – | – | –
14 | COc1cc2c3c(c4ccc(O)cc4c2cc1OC)[C@@H](O)[C@H]1CCCN1C3 | 3 nM | 7.2% | 10.9 nM | Non-toxic | 12.5 nM | 12.5% | Non-toxic | –
15 | COc1cc2c3c(c4ccc(F)cc4c2cc1OC)[C@H](O)[C@@H]1CCCN1C3 | 49 nM | – | 11.2 nM | – | 19.6 nM | – | – | –
16 | CCc1ccc2c3c(c4cc(OC)c(OC)cc4c2c1)CN1CCC[C@H]1[C@H]3O | 180 nM | – | 559 nM | – | 135 nM | – | – | –
17 | COc1cc2c3c(c4cccc(O)c4c2cc1OC)[C@H](O)[C@@H]1CCCN1C3 | 1.4 nM | – | 3.3 nM | – | 82.1 nM | – | – | –
18 | Oc1ccc2c3c(c4cc5c(cc4c2c1)OCO5)CN1CCC[C@H]1[C@H]3O | 25.5 nM | – | 54.4 nM | – | 134 nM | – | – | –
